Measurements as given in ChEMBL document CHEMBL4118248, “Small Molecule Proprotein Convertase Subtilisin/Kexin Type 9 (PCSK9) Inhibitors: Hit to Lead Optimization of Systemic Agents” (J Med Chem, 2018).

Key:
[1] = Permeability from basolateral to apical side in MDCK cells harboring MDR1; assay type: ADME, cell-based, Canis lupus familiaris; conditions: dog, read-out: permeability
Method in brief: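 Bidirectional permeability across MDR1-transfected MDCK monolayers, apical-to-basolateral and basolateral-to-apical; Papp reported in 10^-6 cm/s.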

[2] = Total Cmax in Crl:CD(SD) rat at 15 mg/kg/day, po daily via gavage for 14 days measured on day 14 post last dose up to 24 hrs; assay type: ADME, organism-based; set-up: dose 15 mg/kg/day, route oral; conditions: in vivo
[3] = system: Rattus norvegicus; experiment: Toxicity in Crl:CD(SD) rat at 5 to 15 mg/kg/day, po daily via gavage for 14 days measured on day 15 post last dose; assay type: organism-based; conditions: in vivo, 336 h
[4] = Fraction unbound in rat plasma; assay type: ADME, cell-free
Method in brief: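 Unbound fraction measured in rat plasma.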

[5] = system: Rattus norvegicus; experiment: Toxicity in Crl:CD(SD) rat assessed as decrease in cytotoxic T cells at 50 mg/kg/day, po daily via gavage for 14 days measured on day 15 post last dose relative to control; assay type: organism-based; set-up: scale not given: the % may be the effect or the level left; conditions: in vivo, 336 h
[6] = target: T1, Cytochrome P450 1A2 (Homo sapiens, UniProt P05177); experiment: Inhibition of CYP1A2 (unknown origin); assay type: ADME
T1 sequence (P05177 whole entry): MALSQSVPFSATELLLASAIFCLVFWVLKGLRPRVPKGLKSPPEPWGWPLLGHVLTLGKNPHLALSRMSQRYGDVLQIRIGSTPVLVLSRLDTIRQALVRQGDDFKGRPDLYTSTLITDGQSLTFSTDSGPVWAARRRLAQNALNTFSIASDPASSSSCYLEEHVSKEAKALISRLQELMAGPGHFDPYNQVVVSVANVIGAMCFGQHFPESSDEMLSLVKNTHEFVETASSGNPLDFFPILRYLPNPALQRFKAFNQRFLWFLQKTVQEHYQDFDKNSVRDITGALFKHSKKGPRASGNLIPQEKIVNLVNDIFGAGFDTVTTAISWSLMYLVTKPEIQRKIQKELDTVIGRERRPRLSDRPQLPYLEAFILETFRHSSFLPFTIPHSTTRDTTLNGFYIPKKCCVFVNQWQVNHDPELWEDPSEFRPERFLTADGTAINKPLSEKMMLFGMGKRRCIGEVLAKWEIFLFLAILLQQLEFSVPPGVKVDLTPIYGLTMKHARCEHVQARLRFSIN
Method in brief: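 Inhibition of CYP1A2, 2D6, 2C9 and 3A4 reported as IC50, or as percent inhibition at 3 µM.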

[7] = system: Rattus norvegicus; experiment: Toxicity in Crl:CD(SD) rat assessed as single cell necrosis in crypt cells in ileum at 50 mg/kg/day, po daily via gavage for 14 days measured on day 15 post last dose; assay type: organism-based; conditions: in vivo, 336 h

## O=C(c1ccc(-n2nnc3cccnc32)cc1)N(c1ncccc1Cl)[C@@H]1CCCNC1
[1]
  Papp B→A: 20.6 ×10⁻⁶ cm/s
[2]
  Cmax: 1640 ng/mL
[3]
  Activity: Non-Toxic
[4]
  fraction unbound: 0.2
[5]
  Activity: 54.5%
[6]
  IC50: > 30 µM
[7]
  Activity: Toxic
